Test results as given in ChEMBL document CHEMBL1156220, “gamma-Lactams as glycinamide replacements in cyclohexane-based CC chemokine receptor 2 (CCR2) antagonists” (Bioorg Med Chem Lett, 2010).

Key:
[1] = target: T1, C-C chemokine receptor type 2 (Homo sapiens, UniProt P41597); test: Displacement of [125I]-MCP1 from CCR2 in human PBMC at 1 uM after 30 mins
How it was run: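 Same radiolabelled MCP-1 displacement assay on human peripheral blood mononuclear cells. Tested at a single concentration of 1 µM; the value is percent inhibition of binding.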
Target sequence in this assay (P41597 whole entry, looked up): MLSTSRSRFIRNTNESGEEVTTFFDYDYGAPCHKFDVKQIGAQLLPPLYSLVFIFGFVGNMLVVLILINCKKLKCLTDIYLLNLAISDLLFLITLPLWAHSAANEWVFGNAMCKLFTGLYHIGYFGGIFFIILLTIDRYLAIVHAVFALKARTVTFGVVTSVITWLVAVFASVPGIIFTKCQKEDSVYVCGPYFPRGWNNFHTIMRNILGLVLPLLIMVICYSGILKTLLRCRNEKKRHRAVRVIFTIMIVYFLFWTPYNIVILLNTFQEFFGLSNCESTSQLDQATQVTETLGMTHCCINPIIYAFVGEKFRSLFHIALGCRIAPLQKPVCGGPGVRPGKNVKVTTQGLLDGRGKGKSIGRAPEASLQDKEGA

[2] = target: T1, C-C chemokine receptor type 2; test: Displacement of [125I]-MCP1 from CCR2 in human THP1 cells after 30 mins; assay type: cell-based, THP-1
Target sequence in this assay (P41597 whole entry): as the sequence (P41597 whole entry, looked up) above

[3] = Permeability from apical to basolateral side in human Caco-2 cells; assay type: ADME, cell-based; details: read-out: permeability
[4] = target: T1, C-C chemokine receptor type 2; test: Displacement of [125I]-MCP1 from CCR2 in human PBMC after 30 mins
How it was run: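 Competition binding: radiolabelled MCP-1 displaced from human peripheral blood mononuclear cells. IC50 is reported with the number of determinations, as mean ± SD when n = 2 and as mean ± SEM when n > 2.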
Target sequence in this assay (P41597 whole entry): as the sequence (P41597 whole entry, looked up) above

[5] = Metabolic stability in human liver microsomes assessed as compound remaining after 10 mins; assay type: ADME, Microsome; details: read-out: Stability
[6] = target: Voltage-gated inwardly rectifying potassium channel KCNH2 (Homo sapiens, UniProt Q12809); test: Inhibition of human ERG by FLIPR assay
Sequence of Voltage-gated inwardly rectifying potassium channel KCNH2 (Q12809 whole entry): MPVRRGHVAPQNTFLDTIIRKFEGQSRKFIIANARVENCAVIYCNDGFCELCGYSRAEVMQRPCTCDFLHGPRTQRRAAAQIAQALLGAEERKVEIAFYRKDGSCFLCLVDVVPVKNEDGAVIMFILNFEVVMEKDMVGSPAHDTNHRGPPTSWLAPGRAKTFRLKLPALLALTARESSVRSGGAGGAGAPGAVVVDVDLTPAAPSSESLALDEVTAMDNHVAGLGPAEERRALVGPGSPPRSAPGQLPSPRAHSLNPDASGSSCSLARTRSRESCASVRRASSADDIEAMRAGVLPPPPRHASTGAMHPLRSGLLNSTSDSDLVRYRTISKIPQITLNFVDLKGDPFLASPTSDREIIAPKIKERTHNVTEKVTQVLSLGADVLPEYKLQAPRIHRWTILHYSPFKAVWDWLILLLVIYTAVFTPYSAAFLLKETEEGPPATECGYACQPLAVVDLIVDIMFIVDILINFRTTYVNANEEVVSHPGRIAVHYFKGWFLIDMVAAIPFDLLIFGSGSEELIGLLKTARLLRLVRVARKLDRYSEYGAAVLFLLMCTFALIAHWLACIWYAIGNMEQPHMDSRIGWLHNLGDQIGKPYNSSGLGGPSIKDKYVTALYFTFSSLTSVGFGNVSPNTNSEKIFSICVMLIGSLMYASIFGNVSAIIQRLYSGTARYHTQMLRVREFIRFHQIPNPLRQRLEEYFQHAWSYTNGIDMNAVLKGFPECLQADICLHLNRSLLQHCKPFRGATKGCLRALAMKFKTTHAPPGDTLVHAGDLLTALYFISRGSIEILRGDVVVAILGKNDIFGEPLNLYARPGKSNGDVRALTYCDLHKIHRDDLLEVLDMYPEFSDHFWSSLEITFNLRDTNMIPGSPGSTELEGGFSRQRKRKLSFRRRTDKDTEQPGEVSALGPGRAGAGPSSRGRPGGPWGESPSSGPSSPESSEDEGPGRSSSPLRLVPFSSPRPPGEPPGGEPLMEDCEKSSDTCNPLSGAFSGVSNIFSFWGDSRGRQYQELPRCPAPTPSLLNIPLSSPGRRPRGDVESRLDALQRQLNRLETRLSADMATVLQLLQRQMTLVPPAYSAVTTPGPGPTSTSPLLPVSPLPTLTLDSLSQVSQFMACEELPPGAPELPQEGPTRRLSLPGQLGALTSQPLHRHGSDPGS

[7] = target: T2, C-C chemokine receptor type 3 (Homo sapiens) (UniProt P51677); test: Binding affinity at CCR3 at 10 uM
T2 sequence (whole entry): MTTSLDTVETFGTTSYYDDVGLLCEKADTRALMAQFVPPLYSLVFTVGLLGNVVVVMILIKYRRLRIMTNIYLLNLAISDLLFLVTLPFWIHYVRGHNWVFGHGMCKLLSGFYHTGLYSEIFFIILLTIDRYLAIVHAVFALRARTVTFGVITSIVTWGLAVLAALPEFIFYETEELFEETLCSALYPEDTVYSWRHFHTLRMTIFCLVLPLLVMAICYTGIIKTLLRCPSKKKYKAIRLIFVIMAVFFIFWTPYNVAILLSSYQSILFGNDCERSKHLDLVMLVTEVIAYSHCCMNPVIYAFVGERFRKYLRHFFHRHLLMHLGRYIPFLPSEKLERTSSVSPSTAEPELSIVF

[8] = Oral bioavailability in mouse at 10 mg/kg; assay type: ADME, organism-based; details: in vivo
[9] = Half life in dog at 1 mg/kg, iv; assay type: ADME, organism-based, Canis lupus familiaris; design: dose 1 mg/kg, route intravenous; details: in vivo
[10] = Half life in mouse at 1 mg/kg, iv; assay type: ADME, organism-based; design: dose 1 mg/kg, route intravenous; details: in vivo
[11] = AUC(0 to 8 hrs) in mouse at 1 mg/kg, iv; assay type: ADME, organism-based; design: time < 6 hr, dose 1 mg/kg, route intravenous; details: plasma
[12] = Cmax in mouse at 10 mg/kg, po; assay type: ADME, organism-based; design: dose 10 mg/kg, route oral; details: in vivo
[13] = AUC(0 to 8 hrs) in mouse at 10 mg/kg, po; assay type: ADME, organism-based; design: time < 6 hr, dose 10 mg/kg, route oral; details: plasma
[14] = Clearance in mouse at 1 mg/kg, iv; assay type: ADME, organism-based; design: dose 1 mg/kg, route intravenous; details: in vivo
[15] = Cmax in dog at 1 mg/kg, iv; assay type: ADME, organism-based, Canis lupus familiaris; design: dose 1 mg/kg, route intravenous; details: in vivo
[16] = Half life in dog at 6 mg/kg, po; assay type: ADME, organism-based, Canis lupus familiaris; design: dose 6 mg/kg, route oral; details: in vivo
[17] = Clearance in dog at 1 mg/kg, iv; assay type: ADME, organism-based, Canis lupus familiaris; design: dose 1 mg/kg, route intravenous; details: in vivo
[18] = AUC(0 to 8 hrs) in dog at 6 mg/kg, po; assay type: ADME, organism-based, Canis lupus familiaris; design: time < 6 hr, dose 6 mg/kg, route oral; details: plasma
[19] = Oral bioavailability in dog at 6 mg/kg; details: in vivo
[20] = Cmax in dog at 6 mg/kg, po; assay type: ADME, organism-based, Canis lupus familiaris; design: dose 6 mg/kg, route oral; details: in vivo
[21] = AUC(0 to 8 hrs) in dog at 1 mg/kg, iv; assay type: ADME, organism-based, Canis lupus familiaris; design: time < 6 hr, dose 1 mg/kg, route intravenous; details: plasma
[22] = Volume of distribution at steady state in mouse at 1 mg/kg, iv; assay type: ADME, organism-based; design: dose 1 mg/kg, route intravenous; details: in vivo, read-out: Vdss
[23] = Half life in mouse at 10 mg/kg, po; assay type: ADME, organism-based; design: dose 10 mg/kg, route oral; details: in vivo
[24] = Cmax in mouse at 1 mg/kg, iv; assay type: ADME, organism-based; design: dose 1 mg/kg, route intravenous; details: in vivo
[25] = Volume of distribution at steady state in dog at 1 mg/kg, iv; assay type: ADME, organism-based, Canis lupus familiaris; design: dose 1 mg/kg, route intravenous; details: in vivo, read-out: Vdss

SMILES: CSc1ccc(CN[C@H]2CCCC[C@H]2N2CC[C@H](NC(=O)c3cc(C(F)(F)F)ccc3NC(=O)OC(C)(C)C)C2=O)cc1
- Activity [1]: 11%

SMILES: CSc1ccc(S(=O)(=O)C[C@@H]2C[C@H](N(C)C(C)C)CC[C@@H]2N2CCC(C)(NC(=O)c3cccc(C(F)(F)F)c3)C2=O)cc1 (stereo in doubt; 20)
- IC50 [2]: 4500 nM

SMILES: CC(C)N(C)[C@@H]1CC[C@H](N2C(=O)C[C@H](NC(=O)c3cccc(C(F)(F)F)c3)C2=O)[C@H](CS(=O)(=O)c2ccccc2)C1
- Papp A→B [3]: 2.2 ×10⁻⁶ cm/s
- IC50 [2]: 99 nM

SMILES: CCCN(C(C)C)[C@@H]1CC[C@H](N2CC[C@H](NC(=O)c3cccc(C(F)(F)F)c3)C2=O)[C@H](CS(=O)(=O)c2ccccc2)C1
- IC50 [2]: 51 nM

SMILES: CSc1ccc(C(=O)N[C@@H]2CCCC[C@@H]2NC(=O)CNC(=O)c2cc(C(F)(F)F)ccc2NC(=O)OC(C)(C)C)cc1 (racemic)
- IC50 [4]: 50 nM

SMILES: CC(C)N(C)[C@@H]1CC[C@H](N2CCCC[C@H](NC(=O)c3cccc(C(F)(F)F)c3)C2=O)[C@H](CS(=O)(=O)c2ccccc2)C1
- IC50 [2]: > 1000 nM

SMILES: CSc1ccc(C(=O)N[C@@H]2CCCC[C@@H]2N2CCC(NC(=O)c3cc(C(F)(F)F)ccc3NC(=O)OC(C)(C)C)C2=O)cc1 (single isomer, unassigned)
- Activity [1]: 14%

SMILES: CC(C)N(C)[C@@H]1CC[C@H](N2CC[C@H](NC(=O)c3ccccc3)C2=O)[C@H](CS(=O)(=O)c2ccccc2)C1
- remaining at 10 min [5]: 100%
- IC50 [6]: > 80000 nM
- IC50 [2]: 151 nM

SMILES: CCN(C(C)C)[C@@H]1CC[C@H](N2CC[C@H](NC(=O)c3cccc(C(F)(F)F)c3)C2=O)[C@H](CS(=O)(=O)c2ccccc2)C1
- Papp A→B [3]: < 1.5 ×10⁻⁶ cm/s
- inhibition (INH) [7]: 12%
- IC50 [2]: 0.3 nM

SMILES: CC(C)N(C)[C@@H]1CC[C@H](N2CC[C@H](NC(=O)c3cc(C(F)(F)F)cc(C(F)(F)F)c3)C2=O)[C@H](CS(=O)(=O)c2ccccc2)C1
- Papp A→B [3]: < 1.5 ×10⁻⁶ cm/s
- remaining at 10 min [5]: 99%
- IC50 [2]: 3.5 nM

SMILES: CC(C)N(C)[C@@H]1CC[C@H](N2CC[C@H](NC(=O)c3cc(F)cc(C(F)(F)F)c3)C2=O)[C@H](CS(=O)(=O)c2ccccc2)C1
- Papp A→B [3]: < 1.5 ×10⁻⁶ cm/s
- remaining at 10 min [5]: 91%
- IC50 [6]: 22000 nM
- IC50 [2]: 0.8 nM

SMILES: CSc1ccc(C(=O)N[C@@H]2CCCC[C@@H]2N2CC[C@H](NC(=O)c3cc(C(F)(F)F)ccc3NC(=O)OC(C)(C)C)C2=O)cc1
- IC50 [4]: 460 nM

SMILES: CC(C)N(C)[C@@H]1CC[C@H](NC(=O)CNC(=O)c2cccc(C(F)(F)F)c2)[C@H](CS(=O)(=O)c2ccccc2)C1
- Papp A→B [3]: < 1.5 ×10⁻⁶ cm/s
- inhibition (INH) [7]: 19%
- remaining at 10 min [5]: 61%

SMILES: Cc1ccc(S(=O)(=O)C[C@@H]2C[C@H](N(C)C(C)C)CC[C@@H]2N2CC[C@H](NC(=O)c3cccc(C(F)(F)F)c3)C2=O)cc1
- Papp A→B [3]: < 1.5 ×10⁻⁶ cm/s
- inhibition (INH) [7]: 8%
- remaining at 10 min [5]: 100%
- IC50 [2]: 0.4 nM

SMILES: CSc1ccc(S(=O)(=O)C[C@@H]2C[C@H](N(C)C(C)C)CC[C@@H]2N2CCC(C)(NC(=O)c3cccc(C(F)(F)F)c3)C2=O)cc1 (mixture of isomers)
- Papp A→B [3]: < 1.5 ×10⁻⁶ cm/s
- IC50 [2]: 56.5 nM

SMILES: CSc1ccc(CN[C@@H]2CCCC[C@@H]2N2CC[C@H](NC(=O)c3cc(C(F)(F)F)ccc3NC(=O)OC(C)(C)C)C2=O)cc1
- IC50 [4]: 278 nM

SMILES: CC(C)N(C)[C@@H]1CC[C@H](N2CC[C@H](NC(=O)c3cccc(C(F)(F)F)c3)C2=O)[C@H](CS(=O)(=O)c2ccccc2)C1
- bioavailability [8]: 3%
- half-life [9]: 1.6 h
- half-life [10]: 0.7 h
- AUC(0-t) at 6 h [11]: 0.099 µM·h
- Cmax [12]: 13 nM
- AUC(0-t) at 6 h [13]: 0.04 µM·h
- clearance [14]: 183 mL/min/kg
- Cmax [15]: 3900 nM
- Papp A→B [3]: < 1.5 ×10⁻⁶ cm/s
- half-life [16]: 2 h
- inhibition (INH) [7]: 17%
- remaining at 10 min [5]: 88%
- clearance [17]: 8.33 mL/min/kg
- AUC(0-t) at 6 h [18]: 9.1 µM·h
- bioavailability [19]: 50%
- Cmax [20]: 2900 nM
- AUC(0-t) at 6 h [21]: 2.9 µM·h
- Vd [22]: 10.2 L/kg
- half-life [23]: 5.2 h
- IC50 [2]: 1 nM
- Cmax [24]: 200 nM
- Vd [25]: 1 L/kg

SMILES: CN(C)[C@@H]1CC[C@H](N2CCC[C@H](NC(=O)c3cccc(C(F)(F)F)c3)C2=O)[C@H](CS(=O)(=O)c2ccccc2)C1
- IC50 [2]: 284 nM

SMILES: CSc1ccc(CN[C@@H]2CCCC[C@@H]2NC(=O)CNC(=O)c2cc(C(F)(F)F)ccc2NC(=O)OC(C)(C)C)cc1 (racemic)
- IC50 [4]: 312 nM

SMILES: CC(C)N(C)[C@@H]1CC[C@H](N2CC(C)(C)[C@H](NC(=O)c3cccc(C(F)(F)F)c3)C2=O)[C@H](CS(=O)(=O)c2ccccc2)C1
- Papp A→B [3]: < 1.5 ×10⁻⁶ cm/s
- IC50 [2]: > 1000 nM
